Test results as given in ChEMBL document CHEMBL1123083, “Synthesis and antiherpetic activity of (S)-, (R)-, and (+/-)-9-[(2,3-dihydroxy-1-propoxy)methyl]guanine, linear isomers of 2'-nor-2'-deoxyguanosine” (J Med Chem, 1985).
Converted amounts (≈) assume the structure as drawn. The source made the active and inactive calls. No cut-off for these calls is given here.

Columns and labels:
Human alphaherpesvirus 2 [1] = assay: In vitro anti viral activity tested against HSV-2(Curtis) virus on Rabbit kidney cell cultures.; assay type: functional; conditions: Human alphaherpesvirus 2, kidney; read-out: ED50 (the source's name)
Summary of the method: (§1)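 Confluent primary rabbit kidney monolayers were preincubated with serial drug dilutions in EMEM with 2% fetal calf serum and neomycin. They were then challenged with about 10 TCID50 of HSV-1 Schooler or HSV-2 Curtis and incubated at 37 °C. Cytopathology was scored on day 5. ED50 is the concentration preventing cytopathology in half of the infected cultures.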

Human alphaherpesvirus 1 [2] = assay: In vitro anti viral activity tested against HSV-1(Schooler) virus on Rabbit kidney cell cultures.; assay type: functional; conditions: Human alphaherpesvirus 1, kidney; read-out: ED50 (the source's name); summary of the method: as §1
[3] = test system: DNA polymerase (Homo sapiens); assay: Evaluated for DNA polymerase inhibition activity against HeLa cells.
Human alphaherpesvirus 1 [4] = assay: Efficacy was evaluated against Systemic HSV-1 infection in mice at a daily dose of 0.8 mg/kg administered subcutaneously; assay type: ADME, organism-based; design: dose 0.8 mg/kg, route subcutaneous; conditions: mouse, in vivo, sc
Summary of the method: (§2)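 ICR/Ha mice (10–20 g, mixed sex) were infected intraperitoneally with 50–100 LD50 of HSV-1 Schooler. Subcutaneous dosing of 0.1 mL twice daily for 4 days started immediately after infection. Groups were of about 10 mice. Survival was recorded daily for 15 days and reported as survivors/total and mean survival time (95% CI). Transformed survival times were compared with placebo-treated infected mice (p < 0.05).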

Human alphaherpesvirus 1 [5] = assay: Efficacy was evaluated against Systemic HSV-1 infection in mice at a daily dose of 0.8 mg/kg administered subcutaneously; Tested mice 10; assay type: organism-based; design: dose 0.8 mg/kg, route subcutaneous; conditions: mouse, in vivo, sc; summary of the method: as §2
Human alphaherpesvirus 1 [6] = assay: Efficacy was evaluated against Systemic HSV-1 infection in mice at a daily dose of 12.5 mg/kg administered subcutaneously; Tested mice 10; assay type: organism-based; design: dose 12.5 mg/kg, route subcutaneous; conditions: mouse, in vivo, sc; summary of the method: as §2
Human alphaherpesvirus 1 [7] = assay: Efficacy was evaluated against Systemic HSV-1 infection in mice at a daily dose of 12.5 mg/kg administered subcutaneously; assay type: ADME, organism-based; design: dose 12.5 mg/kg, route subcutaneous; conditions: mouse, in vivo, sc; summary of the method: as §2
Human alphaherpesvirus 2 [8] = assay: In vitro anti viral activity tested against HSV-2(Curtis) virus on Rabbit kidney cell cultures; 25-50; assay type: functional; conditions: Human alphaherpesvirus 2, kidney; read-out: ED50 (the source's name); summary of the method: as §1
Human alphaherpesvirus 1 [9] = assay: Evaluated for DNA polymerase inhibition activity against herpes simplex virus-1 (HSV-1); assay type: functional
Summary of the method: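 Step II mixture supplied the phosphorylated test material. Step I: compound with HSV-1 thymidine kinase, 4 h, 37 °C. Step II: then HSV-1-infected HeLa crude extract plus GMP kinase, overnight, 30 °C. A 20 μL sample went to a 1 h, 37 °C DNA polymerase assay at pH 8 with activated salmon sperm DNA, 0.05 mM each dNTP ([³H]dTTP) and infected HeLa extract. (NH₄)₂SO₄ 0.1 M was present for the viral enzyme and omitted for the cellular polymerases. Read-out: TCA-precipitable radioactivity.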

Human alphaherpesvirus 1 [10] = assay: Efficacy was evaluated against Systemic HSV-1 infection in mice at a daily dose of 3.1 mg/kg administered subcutaneously; Tested mice 10; assay type: ADME, organism-based; design: dose 3.1 mg/kg, route subcutaneous; conditions: mouse, in vivo, sc; summary of the method: as §2
Human alphaherpesvirus 1 [11] = assay: Efficacy was evaluated against Systemic HSV-1 infection in mice at a daily dose of 3.1 mg/kg administered subcutaneously; assay type: ADME, organism-based; design: dose 3.1 mg/kg, route subcutaneous; conditions: mouse, in vivo, sc; summary of the method: as §2
Human betaherpesvirus 5 = assay: In vitro anti viral activity tested against HCMV(AD169) virus on MRC-5 cell monolayers; NA=Not active at 25 ug/mL; assay type: functional, organism-based; conditions: MRC5
Summary of the method: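 MRC-5 monolayers were infected with HCMV AD169 for 1 h at 37 °C. Compound diluted in maintenance medium was then added and incubation continued for 7 days at 37 °C. Monolayers were stained and plaques counted. ED50 is the concentration reducing plaque number by 50%.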

| Structure (SMILES) | EC50 (Human alphaherpesvirus 2 [1]) | EC50 (Human alphaherpesvirus 1 [2]) | Inhibition [3] | Average survival (Human alphaherpesvirus 1 [4]) | Survivors (Human alphaherpesvirus 1 [5]) | Survivors (Human alphaherpesvirus 1 [6]) | Average survival (Human alphaherpesvirus 1 [7]) | EC50 (Human alphaherpesvirus 2 [8]) | Inhibition (Human alphaherpesvirus 1 [9]) | Survivors (Human alphaherpesvirus 1 [10]) | Average survival (Human alphaherpesvirus 1 [11]) | ED50 (Human betaherpesvirus 5) |
| --- | --- | --- | --- | --- | --- | --- | --- | --- | --- | --- | --- | --- |
| Nc1nc(O)c2ncn(COCC(O)CO)c2n1 (stereo not drawn) | 6 µg/mL (≈ 23.5 µM) | 3 µg/mL (≈ 11.8 µM) |  |  |  |  |  |  |  |  |  |  |
| Nc1nc(O)c2ncn(COCC(O)CO)c2n1 (single isomer, unassigned; form 1) [listing 1 of 2 here] |  | 25 µg/mL (≈ 97.9 µM) | 0% | 6.3 days | 0 | 1 | 7.5 days | 25 µg/mL (≈ 97.9 µM) | 7% | 1 | 6.5 days |  |
| Nc1nc(O)c2ncn(COCC(O)CO)c2n1 (single isomer, unassigned; form 1) [listing 2 of 2 here] |  |  |  |  |  |  |  |  |  |  |  | inactive |
